Values after ≈ are worked out from the molar mass of the structure shown.
Key:
Eikenella corrodens = test: Antibacterial activity against anaerobic Bacteroides corrodens 1874; assay type: functional
Summary of the method: (§1)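 MIC by agar dilution following the NCCLS M11-A2 (2nd ed.) procedure for antimicrobial testing of anaerobic bacteria.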

Phocaeicola vulgatus = test: Antibacterial activity against anaerobic Bacteroides vulgatus 1211; assay type: functional; summary of the method: as §1
[1] = tested on: Bacteroides thetaiotaomicron; test: Antibacterial activity against anaerobic Bacteroides thetaiotaomicron 1438; assay type: functional; summary of the method: as §1
[2] = tested on: Prevotella melaninogenica; test: Antibacterial activity against anaerobic Bacteroides melaninogenicus 1856/28; assay type: functional; summary of the method: as §1
[3] = tested on: Prevotella melaninogenica; test: Antibacterial activity against anaerobic Bacteroides melaninogenicus 2736; assay type: functional; summary of the method: as §1
Bacteroides fragilis [4] = test: Antibacterial activity against anaerobic Bacteroides fragilis 111; assay type: functional; summary of the method: as §1
Bacteroides fragilis [5] = test: Antibacterial activity against anaerobic Bacteroides fragilis 1877; assay type: functional; summary of the method: as §1
Bacteroides fragilis [6] = test: Antibacterial activity against anaerobic Bacteroides fragilis 1936B; assay type: functional; summary of the method: as §1
Clostridioides difficile = test: Antibacterial activity against anaerobic Clostridium difficile 2994 strain; assay type: functional; summary of the method: as §1
Clostridium perfringens = test: Antibacterial activity against anaerobic Clostridium perfringens 81; assay type: functional
Summary of the method: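 Agar dilution MIC following NCCLS document M11-A2 (Vol. 10, no. 15), the method for antimicrobial testing of anaerobic bacteria; value reported as minimum inhibitory concentration.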

Clostridium septicum = test: Antibacterial activity against anaerobic Clostridium septicum 1128; assay type: functional; summary of the method: as §1
Escherichia coli = test: Antibacterial activity against aerobic Escherichia coli EC14; assay type: functional
Summary of the method: (§2)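 MIC by agar dilution following the NCCLS M7-A2 (2nd ed.) procedure for bacteria that grow aerobically.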

[7] = Antibacterial activity against anaerobic Eubacterium aerofaciens 1235; assay type: functional; conditions: Collinsella aerofaciens; summary of the method: as §1
Klebsiella aerogenes = test: Antibacterial activity against aerobic Enterobacter aerogenes C32; assay type: functional; summary of the method: as §2
[8] = Antibacterial activity against anaerobic Fusobacterium symbiosum 1470; assay type: functional, fusobacterium symbosium; summary of the method: as §1
[9] = tested on: Fusobacterium necrophorum; test: Antibacterial activity against anaerobic Fusobacterium necrophorum 6054A; assay type: functional; summary of the method: as §1
Haemophilus influenzae = test: Antibacterial activity against aerobic Haemophilus influenzae RES 76; assay type: functional; summary of the method: as §2
Klebsiella pneumoniae = test: Antibacterial activity against aerobic Klebsiella pneumoniae X26; assay type: functional; summary of the method: as §2
[10] = tested on: Peptostreptococcus anaerobius; test: Antibacterial activity against anaerobic Peptostreptococcus anaerobius 1451; assay type: functional; summary of the method: as §1
[11] = Antibacterial activity against anaerobic Peptostreptococcus intermedius 1264; assay type: functional; summary of the method: as §1
Pseudomonas aeruginosa = test: Antibacterial activity against aerobic Pseudomonas aeruginosa X239 strain; assay type: functional; summary of the method: as §2
[12] = Antibacterial activity against anaerobic Peptococcus asaccharolyticus 1302; assay type: functional; conditions: Peptoniphilus asaccharolyticus; summary of the method: as §1
Anaerococcus prevotii = test: Antibacterial activity against anaerobic Peptococcus prevoti 1281; assay type: functional; summary of the method: as §1
Cutibacterium acnes = test: Antibacterial activity against anaerobic Propionibacterium acnes 79; assay type: functional; summary of the method: as §1
[13] = tested on: Staphylococcus epidermidis; test: Antibacterial activity against aerobic Staphylococcus epidermidis 222; assay type: functional; summary of the method: as §2
Streptococcus pneumoniae = test: Antibacterial activity against aerobic Streptococcus pneumoniae PARK; assay type: functional; summary of the method: as §2
Staphylococcus aureus = test: Antibacterial activity against aerobic Staphylococcus aureus X1.1 strain; assay type: functional; summary of the method: as §2
[14] = Area under plasma time curve determined in male rat; assay type: ADME, organism-based
Summary of the method: (§3)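 Male Sprague-Dawley rats given 20 mg/kg i.v. in saline through an indwelling jugular vein cannula, which was also used for serial blood sampling over 6 h. Plasma drug measured by agar well diffusion bioassay with Micrococcus luteus ATCC9241 (detection limit 3.2 μg/mL plasma). AUC by Simpson's rule.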

[15] = Maximum concentration reached following intravenous administration in male rat; assay type: ADME, organism-based; parameters: route intravenous; conditions: in vivo; summary of the method: as §3
Bacteroides fragilis [16] = test: Antibacterial activity against anaerobic; assay type: functional; summary of the method: as §1

SMILES	MIC (Eikenella corrodens) [µg/mL]	MIC (Phocaeicola vulgatus) [µg/mL]	MIC [1] [µg/mL]	MIC [2] [µg/mL]	MIC [3] [µg/mL]	MIC (Bacteroides fragilis [4]) [µg/mL]	MIC (Bacteroides fragilis [6]) [µg/mL]	MIC (Clostridioides difficile) [µg/mL]	MIC (Clostridium perfringens) [µg/mL]	MIC (Clostridium septicum) [µg/mL]	MIC (Escherichia coli) [µg/mL]	MIC [7] [µg/mL]	MIC (Klebsiella aerogenes) [µg/mL]	MIC [8] [µg/mL]	MIC [9] [µg/mL]	MIC (Haemophilus influenzae) [µg/mL]	MIC (Klebsiella pneumoniae) [µg/mL]	MIC [10] [µg/mL]	MIC [11] [µg/mL]	MIC (Pseudomonas aeruginosa) [µg/mL]	also measured
CO/N=C(\C(=O)N[C@@H]1C(=O)N2C(C(=O)O)=C(Sc3ncc(S(C)(=O)=O)s3)CC[C@H]12)c1csc(N)n1	> 128	16 (≈ 28.6 µM)	2 (≈ 3.58 µM)	0.125 (≈ 0.224 µM)	32 (≈ 57.3 µM)	> 128	> 128	0.125 (≈ 0.224 µM)	0.25 (≈ 0.448 µM)	16 (≈ 28.6 µM)	0.06 (≈ 0.107 µM)	32 (≈ 57.3 µM)	0.25 (≈ 0.448 µM)	8 (≈ 14.3 µM)	0.008 (≈ 0.0143 µM)	0.015 (≈ 0.0269 µM)	0.03 (≈ 0.0537 µM)	0.5 (≈ 0.895 µM)	0.03 (≈ 0.0537 µM)	> 128	MIC (Bacteroides fragilis [5]): 32 µg/mL (≈ 57.3 µM); MIC [12]: 0.25 µg/mL (≈ 0.448 µM); MIC (Anaerococcus prevotii): 0.25 µg/mL (≈ 0.448 µM); MIC (Cutibacterium acnes): 0.03 µg/mL (≈ 0.0537 µM); MIC [13]: 1 µg/mL (≈ 1.79 µM); MIC (Streptococcus pneumoniae): 0.008 µg/mL (≈ 0.0143 µM); MIC (Staphylococcus aureus): 0.25 µg/mL (≈ 0.448 µM)
CO/N=C(\C(=O)N[C@@H]1C(=O)N2C(C(=O)O)=C(Sc3ncc(C#N)s3)CC[C@H]12)c1csc(N)n1	> 128	16 (≈ 31.6 µM)	4 (≈ 7.91 µM)	0.25 (≈ 0.494 µM)	32 (≈ 63.3 µM)	> 128	> 128	0.06 (≈ 0.119 µM)	0.25 (≈ 0.494 µM)	1 (≈ 1.98 µM)	0.5 (≈ 0.989 µM)	16 (≈ 31.6 µM)	0.5 (≈ 0.989 µM)	2 (≈ 3.96 µM)	0.25 (≈ 0.494 µM)	0.125 (≈ 0.247 µM)	0.25 (≈ 0.494 µM)	0.5 (≈ 0.989 µM)	0.03 (≈ 0.0593 µM)	128 (≈ 253 µM)	MIC (Bacteroides fragilis [5]): 16 µg/mL (≈ 31.6 µM); MIC [12]: 0.25 µg/mL (≈ 0.494 µM); MIC (Anaerococcus prevotii): 0.5 µg/mL (≈ 0.989 µM); MIC (Cutibacterium acnes): 0.03 µg/mL (≈ 0.0593 µM); MIC [13]: 1 µg/mL (≈ 1.98 µM); MIC (Streptococcus pneumoniae): 0.008 µg/mL (≈ 0.0158 µM); MIC (Staphylococcus aureus): 0.25 µg/mL (≈ 0.494 µM)
Nc1nc(/C(=N/OCCF)C(=O)N[C@@H]2C(=O)N3C(C(=O)O)=C(Sc4ncc([N+](=O)[O-])s4)CC[C@H]23)cs1	8 (≈ 14.3 µM)	1 (≈ 1.79 µM)	≤ 0.5	2 (≈ 3.59 µM)	1 (≈ 1.79 µM)	4 (≈ 7.17 µM)	4 (≈ 7.17 µM)	4 (≈ 7.17 µM)	1 (≈ 1.79 µM)	1 (≈ 1.79 µM)	0.5 (≈ 0.897 µM)	4 (≈ 7.17 µM)	1 (≈ 1.79 µM)	1 (≈ 1.79 µM)	≤ 0.5	0.008 (≈ 0.0143 µM)	0.008 (≈ 0.0143 µM)	≤ 0.5	≤ 0.5	> 128	AUC [14]: 11100 ng·h/mL; MIC (Bacteroides fragilis [5]): 1 µg/mL (≈ 1.79 µM); MIC [12]: ≤ 0.5 µg/mL; MIC (Anaerococcus prevotii): ≤ 0.5 µg/mL; MIC (Cutibacterium acnes): ≤ 0.5 µg/mL; MIC [13]: 1 µg/mL (≈ 1.79 µM); MIC (Streptococcus pneumoniae): 0.008 µg/mL (≈ 0.0143 µM); MIC (Staphylococcus aureus): 0.125 µg/mL (≈ 0.224 µM); Cmax [15]: 54.2 µg/mL
CO[C@@]1(NC(=O)Cc2cccs2)C(=O)N2C(C(=O)O)=C(COC(N)=O)CS[C@@H]21 [CEFOXITIN]	4 (≈ 9.36 µM)	8 (≈ 18.7 µM)	2 (≈ 4.68 µM)	4 (≈ 9.36 µM)	8 (≈ 18.7 µM)	8 (≈ 18.7 µM)	8 (≈ 18.7 µM)	32 (≈ 74.9 µM)	2 (≈ 4.68 µM)	4 (≈ 9.36 µM)	2 (≈ 4.68 µM)	8 (≈ 18.7 µM)	> 128	8 (≈ 18.7 µM)	≤ 0.5	2 (≈ 4.68 µM)	1 (≈ 2.34 µM)	2 (≈ 4.68 µM)	2 (≈ 4.68 µM)	> 128	MIC (Bacteroides fragilis [16]): 4 µg/mL (≈ 9.36 µM); MIC [12]: ≤ 0.5 µg/mL; MIC (Anaerococcus prevotii): 1 µg/mL (≈ 2.34 µM); MIC (Cutibacterium acnes): 2 µg/mL (≈ 4.68 µM); MIC [13]: 4 µg/mL (≈ 9.36 µM); MIC (Streptococcus pneumoniae): 0.5 µg/mL (≈ 1.17 µM); MIC (Staphylococcus aureus): 4 µg/mL (≈ 9.36 µM)

— ChEMBL document CHEMBL1126762, “Synthesis and anaerobic activity of novel 1-carba-1-dethiacephalosporins” (J Med Chem, 1993)
